Compound activity from PubChem BioAssay.
This is a sample that favours compounds with a hit; in the whole collection about 2.5% have one here.
SIAE primary: inhibitors of human sialic acid acetylesterase SIAE | inhibition, % at 9.66 µM | SIAE FP-Rh probe binding, fluorescence polarization | 0.69% of 370,000 active;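 active = inhibition above a cutoff: mean of compounds within the control limits plus 3 SD of those, cut at about 17% in these data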;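 also: 0% = plate median of compound wells and 100% = probe without SIAE protein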
TCR-CD3 inh: blocks the human TCR-CD3 interaction | TAMRA-labeled TCR probe fluorescence, biochemical | inhibition, % at 9.4 µM | 0.37% of 360,000 active; in the data active = inhibition above about 19%;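 also: recombinant mutant TCR 2C K166C tagged with TAMRA read by polarization; 0% = receptor in buffer alone and 100% = receptor with positive control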
mABHD4 FP: inhibits mouse alpha/beta hydrolase domain 4 | Q8VD66 | purified mABHD4, FP-Rh probe fluorescence polarization | inhibition, % at 8.92 µM | 0.54% of 370,000 active | AID 720543;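 active = inhibition exceeding the mean over every tested compound plus 3 SD, cut at about 30% in these data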;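 also: 0% = plate median of compound wells and 100% = S159A mutant with DMSO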
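assay system = mABHD4 protein | compound dosing = single nominal dose of 8.92 µM, 0.89% DMSO final | read-out basis = percent inhibition of probe binding, normalized to plate controls | schedule = Enzyme–compound pre-incubation 45 min, then probe 60 min, both 25 °C | detection = fluorescence polarization, excitation 525 nm, emission 598 nm, BODIPY TMR filters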
rCAG RNA binder: binds r(CAG) RNA repeats | AID 651821 | inhibition, % at 3 µM | 1.3% of 370,000 active | r(CAG) RNA repeat, TO-PRO-1 dye displacement fluorescence;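 active = inhibition above the plate cutoff, the mean of all test compounds on that plate plus 3 SD, cut at about 35% in these data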;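 also: 0% = DMSO alone and 100% = 100 µM mitoxantrone as full dye displacement; higher means more dye released from RNA so lower well fluorescence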
HTRA1 inh: HTRA1 (human) protease inhibition. Q92743. recombinant HTRA1, FP-rhodamine activity-based probe, fluorescence polarization. inhibition, % at 5.96 µM. 0.5% of 340,000 active. AID 504803; in the data active = inhibition above about 36%;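 also: 0% = enzyme with DMSO and 100% = wells lacking enzyme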
Target sequence (Q92743 whole entry, looked up): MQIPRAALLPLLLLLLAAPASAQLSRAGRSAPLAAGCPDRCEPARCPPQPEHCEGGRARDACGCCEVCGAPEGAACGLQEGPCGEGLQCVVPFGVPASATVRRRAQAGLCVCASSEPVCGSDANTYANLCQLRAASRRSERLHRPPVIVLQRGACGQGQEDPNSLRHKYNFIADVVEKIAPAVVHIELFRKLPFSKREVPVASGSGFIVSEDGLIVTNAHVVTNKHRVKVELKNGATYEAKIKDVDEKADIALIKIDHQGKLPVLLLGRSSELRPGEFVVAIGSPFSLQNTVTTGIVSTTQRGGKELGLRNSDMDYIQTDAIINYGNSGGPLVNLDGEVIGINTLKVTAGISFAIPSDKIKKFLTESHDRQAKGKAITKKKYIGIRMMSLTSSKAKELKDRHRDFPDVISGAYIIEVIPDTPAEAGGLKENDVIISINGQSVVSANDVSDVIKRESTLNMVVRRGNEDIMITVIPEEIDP
rCAG bind conf: r(CAG) RNA repeat binding, confirmation | shares compounds with rCAG RNA binder | TO-PRO-1 dye displacement fluorescence | inhibition, % at 3 µM | 70% of 4,300 active | AID 652065;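 active = inhibition above a per-plate cutoff, the mean inhibition of sample wells plus 3 SD, cut at about 35% in these data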;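 also: loss of TO-PRO-1 fluorescence as compound displaces dye from 1x1 AA loop RNA; 0% = DMSO only wells and 100% = 100 µM mitoxantrone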
dCAG dye counter: DNA CAG dye complex inhibition counter-screen. shares compounds with rCAG RNA binder. d(CAG) DNA oligo TO-PRO-1 dye displacement, fluorescence. inhibition, % at 3 µM. 94% of 4,300 active. AID 652068;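 active = inhibition above its plate's cutoff, the mean test-well inhibition plus 3 SD, cut at about 4.8% in these data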;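 also: 0% = DNA dye mix with DMSO and 100% = 100 µM mitoxantrone; hits displace the dye from DNA and so lower well fluorescence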
DNA CAG DR: disrupts DNA CAG TO-PRO-1 complex in dose response; shares compounds with rCAG RNA binder; DNA CAG/GTC duplex TO-PRO-1 dye displacement fluorescence; IC50, µM; 20% of 250 active; in the data active = IC50 below about 10 µM
The depositor's hits bear a star; i = inactive; . = not tested or not shown.

SMILES	SIAE primary	TCR-CD3 inh	mABHD4 FP	rCAG RNA binder	HTRA1 inh	rCAG bind conf	dCAG dye counter	others
O=C(NNC(=S)Nc1ccccc1C(F)(F)F)c1ccc(Br)o1	4	2	7	15	4	.	.
O=C(Cc1csc(NC(=O)Nc2cccc(Cl)c2)n1)NCc1ccccn1	-3	-9	-13	39*	-23	15	14*
O=C(Nc1ccc(S(=O)(=O)Nc2cnc3ccccc3n2)cc1)c1cccc(OC(F)F)c1	-4	1	-14	55*	-39	35*	6.7*
CCc1nnc(NS(=O)(=O)c2ccc(N/C=C\C(=O)c3cccc4ccccc34)cc2)s1	1	3	-51	81*	-48	82*	54*
O=C(CCCN1C(=O)/C(=C\c2ccccc2)SC1=S)Nc1ccc(O)cc1C(=O)O	7	5	5	80*	-4	68*	32*
Cc1ccc(C2c3c(n[nH]c3C(C)C)C(=O)N2c2ccccc2)cc1 (stereo unspecified)	-1	-2	-11	2	.	.	.
COc1cccc(N2CCN(C(=O)CCS(=O)(=O)c3ccc4c(c3)oc(=O)n4C)CC2)c1	9	-2	2	6	-2	.	.
C=C1CCN([C@H](C(=O)OCc2ccc(C)cc2)C(C)C)S(=O)(=O)c2ccccc21	-5	11	-2	-3	-23	.	.
O=C(N[C@H](Cc1ccc(Cl)cc1)C(=O)O)OCC1c2ccccc2-c2ccccc21	-5	-1	-2	40*	-10	66*	24*
O=C(O)c1c2c(nc3ccc(S(=O)(=O)N4CCC(C(=O)NCc5ccccc5Cl)CC4)cc13)CCCC2	5	2	-1	39*	-2	36*	9.5*
O=C(CN(Cc1ccccc1)S(=O)(=O)c1ccccc1)N/N=C/c1ccccc1C(=O)O	3	-1	-1	18	-19	.	.
CCOC(=O)c1c(-c2ccccc2)oc2ccc(O)cc12	-10	-5	-7	3	-28	.	.
O=C(O)c1[nH]c2ccc(Br)cc2c1CCN1C(=O)c2cccc([N+](=O)[O-])c2C1=O	-7	2	-1	64*	-7	42*	13*
COc1cc(/C=N\NC(=O)c2sc(N)nc2C)cc(OC)c1OC	-2	-6	6	-3	4	.	.
CCN(CC)C(=O)C(=O)c1cccn1-c1c(Cl)cccc1C#N	3	3	-4	36*	-5	3	2
CC(C)c1ccc(C(CC(=O)O)NC(=O)c2cccs2)cc1 (stereo unspecified)	-5	3	2	3	3	.	.
CSC(=NS(=O)(=O)c1ccccc1)SC	-5	9	5	2	2	.	.
CCc1nnc(NS(=O)(=O)c2ccc(NC(=O)c3cc(Cl)ccc3OC)cc2)s1	-21	7	-19	75*	-28	71*	33*	DNA CAG DR=i
C[C@]12c3[nH]c4cc(-c5ccco5)ccc4c3CCN1C(=O)[C@@H](CC(=O)NCC13CC4CC(CC(C4)C1)C3)C[C@@H]2C(=O)N1CCCCC1	-1	-4	10	17	-12	.	.
CCCCNc1ccc2c(c1)OC[C@@H](C)NS2(=O)=O	2	2	3	2	.	.	.
COC(=O)Cn1c(=NC(=O)c2nc3ccccc3s2)sc2cc(S(N)(=O)=O)ccc21	-10	5	-15	6	-8	.	.
Cc1nn(-c2ccccc2)c(Cl)c1/C=C(/CC(=O)O)c1nc2ccccc2s1	-1	1	0	47*	-7	36*	9.8*
CC(C)CCN1C(=O)c2ccc(C(=O)Nc3ccccc3C(=O)O)cc2C1=O	-26	9	-4	55*	-12	80*	51*
Fc1ccc(NC(=S)NN=Cc2ccccc2Cl)cc1	5	-4	-2	5	-20	.	.
CC(=O)Nc1ccc(C(=O)/C=C/c2ccco2)cc1	4	-5	-5	35*	11	25	13*
SMILES	SIAE primary	TCR-CD3 inh	mABHD4 FP	rCAG RNA binder	HTRA1 inh	rCAG bind conf	dCAG dye counter	others
CC(C)(C)NC(=O)C(c1ccc(C#N)cc1)n1c(=O)c(-c2ccco2)nc2ccccc21 (stereo unspecified)	0	-12	4	37*	.	24	13*
CC(C)(C)OC(=O)N1CCC(Cc2cc(-c3cccc(Br)c3)no2)(C(=O)O)CC1	0	-4	0	48*	-10	49*	14*	DNA CAG DR=>30
CC(=O)Nc1ccc(S(=O)(=O)Nc2cccc(C(=O)Nc3ccccc3C(=O)O)c2)cc1	-17	5	-16	47*	-4	18	4.7*
O=S(=O)(c1ccc2ccccc2c1)N1CCCCCC1	11	-1	3	-3	-6	.	.
CC(C)CCN1C(=O)c2ccc(C(=O)Nc3ccc(O)cc3C(=O)O)cc2C1=O	-10	-3	17	98*	7	84*	51*
CCOc1cc(/C=C2\SC(=Nc3ccccc3)N(c3ccccc3)C2=O)ccc1OCC(=O)O	-10	-1	-17	65*	-10	71*	30*	DNA CAG DR=i
CN(C)c1ccc(NC(=O)c2sc(SCC(=O)Nc3ccc(Br)cc3)nc2N)cc1	6	-2	-7	9	1	.	.
Nc1nc2ncccc2cc1C(=O)C1=C(c2ccccc2)Cc2ccccc21	-4	.	-11	6	.	.	.
O=C(CSc1nnc2ccccn12)Nc1cccc(-c2nc3ccccc3s2)c1	-49	2	5	3	-3	.	.
N#Cc1c(NC(=O)CSc2ncnc3sccc23)oc(-c2ccco2)c1-c1ccco1	1	1	7	44*	-1	55*	24*	DNA CAG DR=i
O=C(O)c1cccc(NC(=S)NC(=O)c2cccc(OCc3ccccc3)c2)c1	-14	-4	-37	61*	-26	64*	26*
Cc1ccc(C(=O)N/C(=C/c2cn(-c3ccccc3)nc2-c2ccccc2)C(=O)O)cc1	-3	-12	4	52*	-13	45*	12*
CCOC(=O)c1ccc(NC(=O)c2c(NC(=O)CCC(=O)O)sc3c2CCCCC3)cc1	-5	-4	2	43*	.	34	10*
O=C1C(Cl)=C(N2CCCCC2)C(=O)N1c1ccccc1Cl	14	0	5	-3	-8	.	.
COc1cc(NC(=O)CSc2nc3ccccc3cc2C)c(C(=O)O)cc1OC	4	3	3	25	-2	.	.
